Results taken from PMC5766731 (Clinical Pharmacokinetics, 2017).
Where two headings read alike, the source gives them in different places.

Legend:
[1] = test system: serum erythropoietin (EPO), hemoglobin, hematocrit, reticulocyte count; assay: Part II pharmacodynamics; format: in vivo, human; details: for serum EPO C max: placebo 11.0 mIU/L
In short: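 Serum EPO, hemoglobin, hematocrit and reticulocyte count were measured in blood taken before and after oral dosing. Regimens: part I single fasted doses 10–300 mg vs placebo; part II 100–300 mg on Days 1, 3, 5 vs placebo; part III single 150 mg, fasted vs fed, men and women. EPO expressed baseline-corrected. Post-dose vs baseline compared by paired two-sided t test, α = 0.05.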

[2] = beagle dogs, oral route; cited from earlier work
[3] = after oral dosing across the species tested; cited from earlier work
[4] = Part III safety assessment; format: in vivo, human
In short: (§1)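 Safety monitored under ICH-GCP in each part (single 10–300 mg; alternate-day 100–300 mg; 150 mg fasted/fed crossover). Assessments: adverse events coded with MedDRA version 18.0, clinical examinations, frequent vital signs, 12-lead ECGs, clinical laboratory tests, and continuous ECG for 24 h post-dose in parts I and II. Post-dose vs baseline compared by paired two-sided t test, α = 0.05.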

[5] = cited from earlier work
serum EPO levels = details: acute pharmacodynamic animal model; cited from earlier work
[6] = Part III sex and food effect pharmacokinetics; format: in vivo, human; details: for AUCt / AUC∞ / C max / CL/F_obs / HL_Lambda_z (terminal half-life) / V z/F_obs / λz: part III, single oral 150 mg, n = 10, mean ± SD
In short: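 Open-label crossover at a single 150 mg oral dose, with at least 14 days washout and an overnight fast of at least 10 h before each dose. Period I: 12 subjects (6 men, 6 women), fasted. Period II: 10 subjects (5 men, 5 women) given a high-fat, roughly 800–1000 calorie breakfast 30 min pre-dose. Drug measured in diluted blood by LC-MS/MS (2–5000 ng/mL). Food effect tested by two-sided t test, α = 0.05.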

hemoglobin levels = details: cited from earlier work
[7] = rats, oral route; cited from earlier work
[8] = rats, 1-month toxicity study; cited from earlier work
[9] = Part II urinary recovery of ZYAN1; format: in vivo, human; details: urine
In short: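 Urine collected pre-dose and over 0–12, 12–24, 24–36 and 36–48 h: after the single dose (10–300 mg, part I) or after each alternate-day dose on Days 1, 3 and 5 (part II). Total volume recorded; 5 mL aliquots stored at –80 ± 10 °C. Acetonitrile precipitation and LC-MS/MS with analog internal standard, urine calibration 2–5000 ng/mL, LLOQ 2 ng/mL. Amount and percentage of dose recovered calculated.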

[10] = dogs, cited from earlier work
[11] = Part II safety assessment; format: in vivo, human
In short: as §1

O=C(O)CNC(=O)c1c(O)c2ccccc2n(OCC2CC2)c1=O [ZYAN1]
lag in time to EPO C max from pharmacokinetic t max ([1]; multiple dosing, similar to single dosing): 6 to 8 h | serum EPO C max ([1]; part II, 100 mg on Days 1, 3, 5): 14.4 mIU/L | serum EPO C max ([1]; part II, 300 mg on Days 1, 3, 5): 60.5 mIU/L | hemoglobin increase on any timepoint, seen in more subjects than placebo ([1]; part II, higher threshold): > 1.0 gm% | tolerated dose, single-dose study [2]: up to 75 mg/kg | oral absorption and bioavailability [3]: well-absorbed and highly bioavailable | Adverse events (Test) ([4]; Food and sex effect 150 mg panel): Palpitation, cellulitis, back pain, musculoskeletal pain, head discomfort, headache (2), folliculitis, cellulitis | total AEs reported ([4]; part III crossover, 150 mg): 11 | effect of acute and chronic kidney failure models on pharmacokinetics ([5]; rats vs normal control rats): did not alter the pharmacokinetics | increase in the exposure after complete removal of both kidneys ([5]; rats): 2 fold | serum EPO levels (serum EPO levels): dose-related increase | decrease of C max by ingestion of food ([6]; fed vs fasting, single 150 mg): 2.39 times | AUCt ([6]; Fasting): 71,331.577 ± 25,663.234 h·ng/mL | AUC∞ ([6]; Fasting): 71,696.758 ± 25,837.440 h·ng/mL | C max ([6]; Fasting): 10,352.800 ± 3076.528 ng/mL | CL/F_obs ([6]; Fasting): 2479.865 ± 1333.719 mL/h | HL_Lambda_z (terminal half-life) ([6]; Fasting): 11.048 ± 3.378 h | V z/F_obs ([6]; Fasting): 37,927.046 ± 18,082.141 mL | λz ([6]; Fasting): 0.067 ± 0.015 h⁻¹ | AUCt ([6]; Fed (high-fat breakfast)): 59,005.375 ± 16,846.249 h·ng/mL | AUC∞ ([6]; Fed (high-fat breakfast)): 59,561.279 ± 17,228.977 h·ng/mL | C max ([6]; Fed (high-fat breakfast)): 4322.000 ± 1317.961 ng/mL | CL/F_obs ([6]; Fed (high-fat breakfast)): 2801.105 ± 1109.706 mL/h | HL_Lambda_z (terminal half-life) ([6]; Fed (high-fat breakfast)): 11.328 ± 3.691 h | V z/F_obs ([6]; Fed (high-fat breakfast)): 45,070.176 ± 19,928.748 mL | λz ([6]; Fed (high-fat breakfast)): 0.066 ± 0.017 h⁻¹ | AUC values, fed vs fasting ([6]; single 150 mg): decreased | mean C max, male vs female subjects ([6]; single 150 mg): not statistically significant | mean t ½, fed vs. fasted ([6]; single 150 mg): similar | exposure, female vs male subjects ([6]; single 150 mg, small group, qualitative): female subjects had a higher exposure than males | effective dose for inducing hematopoiesis (hemoglobin levels; alternate dosing pattern for a week): 15 mg/kg | erythropoiesis / hemoglobin levels (hemoglobin levels; repeated dose model, nephrectomized rats and mice): robust increase in erythropoiesis, resulting in normalization of hemoglobin levels | tolerated dose, single-dose study [7]: up to 800 mg/kg | maximum tolerated dose (MTD) [8]: 60 mg/kg | Amount recovered [mean ± SD] ([9]; 100 mg, Day 1): 50.13 ± 14.99 mg | Percentage recovered [mean ± SD] ([9]; 100 mg, Day 1): 50.132 ± 14.998% | Amount recovered [mean ± SD] ([9]; 100 mg, Day 3): 41.00 ± 11.07 mg | Percentage recovered [mean ± SD] ([9]; 100 mg, Day 3): 41.001 ± 11.071% | Amount recovered [mean ± SD] ([9]; 100 mg, Day 5): 50.14 ± 12.16 mg | Percentage recovered [mean ± SD] ([9]; 100 mg, Day 5): 50.137 ± 12.160% | Amount recovered [mean ± SD] ([9]; 150 mg, Day 1): 52.77 ± 6.85 mg | Percentage recovered [mean ± SD] ([9]; 150 mg, Day 1): 35.178 ± 4.566% | Amount recovered [mean ± SD] ([9]; 150 mg, Day 3): 54.64 ± 13.35 mg | Percentage recovered [mean ± SD] ([9]; 150 mg, Day 3): 36.427 ± 8.900% | Amount recovered [mean ± SD] ([9]; 150 mg, Day 5): 44.23 ± 8.18 mg | Percentage recovered [mean ± SD] ([9]; 150 mg, Day 5): 29.488 ± 5.453% | Amount recovered [mean ± SD] ([9]; 200 mg, Day 1): 64.95 ± 25.50 mg | Percentage recovered [mean ± SD] ([9]; 200 mg, Day 1): 32.474 ± 12.749% | Amount recovered [mean ± SD] ([9]; 200 mg, Day 3): 66.09 ± 8.74 mg | Percentage recovered [mean ± SD] ([9]; 200 mg, Day 3): 33.044 ± 4.371% | Amount recovered [mean ± SD] ([9]; 200 mg, Day 5): 75.76 ± 12.76 mg | Percentage recovered [mean ± SD] ([9]; 200 mg, Day 5): 37.880 ± 6.381% | Amount recovered [mean ± SD] ([9]; 300 mg, Day 1): 82.97 ± 35.69 mg | Percentage recovered [mean ± SD] ([9]; 300 mg, Day 1): 27.656 ± 11.899% | Amount recovered [mean ± SD] ([9]; 300 mg, Day 3): 92.22 ± 41.92 mg | Percentage recovered [mean ± SD] ([9]; 300 mg, Day 3): 30.741 ± 13.972% | Amount recovered [mean ± SD] ([9]; 300 mg, Day 5): 99.15 ± 34.40 mg | Percentage recovered [mean ± SD] ([9]; 300 mg, Day 5): 33.050 ± 11.466% | maximum tolerated dose (MTD) ([10]; 1-month toxicity study): 15 mg/kg | no observed adverse effect level (NOAEL) ([10]; 28-day toxicity study): 5 mg/kg | Adverse events (Test) ([11]; MAD 150 mg panel): Headache, dizziness | Adverse events (Test) ([11]; MAD 200 mg panel): Nausea, headache, dizziness, diarrhea, phlebitis | Adverse events (Test) ([11]; MAD 300 mg panel): Supra ventricular extrasystoles, abdominal pain, diarrhea, contusion, back pain, dizziness, headache, nasal congestion, phlebitis | Adverse events (Test) ([11]; MSD 100 mg panel (multiple dose)): Headache, dizziness | severity of treatment-related AEs ([11]; part II (ZYAN1 and placebo subjects)): all grade 1 in severity, with the exception of dizziness in two subjects, which was classified as grade 2 in severity | subjects with AEs possibly related to study treatment ([11]; part II, 16 AEs in 11 subjects, placebo 63%): 46%
